Experimental data taken from ChEMBL document CHEMBL5143719, “Cosolvent Sites-Based Discovery of Mycobacterium Tuberculosis Protein Kinase G Inhibitors” (J Med Chem, 2022).
The source made the active and inactive calls. The rule behind the calls is not given here.

How the values were obtained:
[1] = target: Serine/threonine-protein kinase PknG (Mycobacterium tuberculosis) (UniProt P9WI73); assay: Inhibition of full length Mycobacterium tuberculosis protein kinase G at 40 uM using GarA as substrate in presence of ATP relative to control
Serine/threonine-protein kinase PknG (Mycobacterium tuberculosis), sequence (P9WI73 whole entry): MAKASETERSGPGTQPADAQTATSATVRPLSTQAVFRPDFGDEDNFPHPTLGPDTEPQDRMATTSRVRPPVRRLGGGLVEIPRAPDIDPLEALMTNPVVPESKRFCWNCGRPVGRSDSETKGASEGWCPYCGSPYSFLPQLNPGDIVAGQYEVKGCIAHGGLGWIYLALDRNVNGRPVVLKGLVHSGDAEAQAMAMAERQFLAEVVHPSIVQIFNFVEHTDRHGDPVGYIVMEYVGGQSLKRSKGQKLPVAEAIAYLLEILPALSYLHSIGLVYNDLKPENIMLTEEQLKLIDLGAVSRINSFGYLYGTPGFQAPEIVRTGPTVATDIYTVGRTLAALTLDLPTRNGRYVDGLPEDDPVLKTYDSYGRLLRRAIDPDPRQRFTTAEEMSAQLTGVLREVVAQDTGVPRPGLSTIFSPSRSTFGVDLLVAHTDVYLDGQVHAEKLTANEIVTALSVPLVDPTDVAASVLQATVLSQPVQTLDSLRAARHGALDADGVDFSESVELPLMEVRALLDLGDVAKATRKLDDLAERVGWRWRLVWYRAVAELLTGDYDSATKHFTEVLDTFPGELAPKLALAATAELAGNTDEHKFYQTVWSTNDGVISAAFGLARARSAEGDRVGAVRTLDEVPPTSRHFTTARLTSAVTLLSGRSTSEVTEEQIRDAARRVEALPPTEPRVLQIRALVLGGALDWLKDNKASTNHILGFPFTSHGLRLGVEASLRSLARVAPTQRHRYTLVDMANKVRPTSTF
Method in brief: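 End-point assay with full-length PknG 1 μM, GarA 25 μM and ATP 2 μM, in 25 mM Tris-HCl pH 7.4, 2 mM MnCl2 and 1–2% DMSO. Reactions ran 60 min at 37 °C, after which remaining ATP was read by Kinase-Glo Plus luminescence. Inhibition was referenced to no-compound (DMSO) and no-GarA controls. Duplicates.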

THP-1 = assay: Cytotoxicity against human THP1 cells assessed as reduction in cell viability at 1 to 10 uM measured for 3 to 48 hrs by trypan blue assay; type: toxicity, cell-based; conditions: thp-1, 10 µM, dose lower 1 µM, time lower 3 hrs, dose upper 10 µM, time upper 48 hrs
Method in brief: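 PMA-differentiated THP-1 macrophages were exposed to compound at 1 and 10 μM for 3, 5, 24 and 48 h. Viability was scored by trypan blue exclusion, in triplicate, as percent of untreated control cells.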

[2] = test system: Mycobacterium tuberculosis; assay: Antimycobacterial activity against Mycobacterium tuberculosis H37Rv infected in human THP-1 cells assessed as reduction in intracellular survival at 1 to 10 uM measured after 24 to 48 hrs; type: functional, organism-based; conditions: dose 1-10 µM, time 24-48 hrs
Method in brief: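 THP-1 monocytes were differentiated with 10 ng/mL PMA for 48 h and infected with Mtb H37Rv (MOI 10) for 2 h. Cells were washed and cultured without penicillin–streptomycin with compound at 1 and 10 μM for 24 and 48 h. Lysis was in 0.05% Triton X-100; serial dilutions were plated in quadruplicate on 7H10 OADC. CFU were counted after 3 weeks. Welch's ANOVA with Dunnett T3.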

[3] = target: T1, Serine/threonine-protein kinase PknG (Mycobacterium tuberculosis, UniProt P9WI73); assay: Binding affinity to full length Mycobacterium tuberculosis protein kinase G expressed in Escherichia coli BL21 assessed as dissociation constant at 21 degreeC by fluorescence spectroscopy based
T1 sequence (P9WI73 whole entry): as above

[4] = target: T1, Serine/threonine-protein kinase PknG; assay: Inhibition of full length Mycobacterium tuberculosis protein kinase G using His-tagged GarA as substrate in presence of [gamma32P] ATP measured after 12 to 24 hrs by radiometric kinase assay

Row | Compound | Activity [2] | Kd [3] [µM] | other results
1 | CS(=O)(=O)Nc1ccc(-c2cc(-c3ccccc3)cc(C(N)=O)c2N)cc1 |  |  | inhibition [1]: 50%
2 | CC(C)c1ccc(C(=O)c2c(N)c(C(N)=O)c3ccccn23)cc1 | Active |  | Activity (THP-1): Non-Toxic
3 | NC(=O)c1c(N)c(C(=O)c2ccc(F)cc2)n2ccccc12 | Active |  | Activity (THP-1): Non-Toxic
4 | NC(=O)c1c(NC(=O)NCC2CCCO2)sc2c1CCCC2 (configuration not stated) | Active |  | 
5 | CCOc1ccc(C(=O)c2c(N)c(C(N)=O)c3ccccn23)cc1 |  | 13 | 
6 | CCN1CCCC1CNC(=O)Nc1sc2c(c1C(N)=O)CCCC2 (configuration not stated) | Active |  | 
7 | NC(=O)c1c(NC(=O)C2CC2)sc2c1CCCC2 | Active |  | IC50 [4]: 0.9 µM
8 | NC(=O)c1c(N)c(C(=O)c2ccc(Br)cc2)n2ccccc12 |  | 1.3 | 
9 | NC(=O)c1c(N)c(C(=O)c2ccccc2)n2ccccc12 |  | 1.8 | 
